System: U2OS
Assay: Multiplex assay against U2OS
Type: toxicity, cell-based
Conditions: human
Procedure, shortened: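 At seeding, live cells were stained with Hoechst33342, BioTracker Green Microtubule Cytoskeleton Dye, MitoTracker Red and Annexin V Alexa Fluor 680. After compound addition they were imaged on a CQ1 microscope at 37°C and 5% CO2, and CellPathfinder machine-learning gating sorted them into Hoechst high-intensity objects or normal cells, with normal cells further split into healthy, pyknosed or fragmented nuclei and pyknosed cells into mitotic or apoptotic. Tubulin, mitochondrial-mass and membrane-permeability phenotypes are given as per cents of cells with healthy nuclei.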

[1] = 12 h, 1 µM, compound concentration 1 uM, replicate 1
[2] = 12 h, 1 µM, compound concentration 1 uM, replicate 2
[3] = 12 h, 10 µM, compound concentration 10 uM, replicate 1
[4] = 12 h, 10 µM, compound concentration 10 uM, replicate 2
[5] = 24 h, 1 µM, compound concentration 1 uM, replicate 1
[6] = 24 h, 1 µM, compound concentration 1 uM, replicate 2
[7] = 24 h, 10 µM, compound concentration 10 uM, replicate 1
[8] = 24 h, 10 µM, compound concentration 10 uM, replicate 2
[9] = 48 h, 1 µM, compound concentration 1 uM, replicate 1
[10] = 48 h, 1 µM, compound concentration 1 uM, replicate 2
[11] = 48 h, 10 µM, compound concentration 10 uM, replicate 1
[12] = 48 h, 10 µM, compound concentration 10 uM, replicate 2

C[C@H](N)COC(=O)[C@@H](CCCCN)NC(=O)Cc1c(-c2ccc3ccccc3c2)[nH]c2c1ccc1ccccc12
Population Apoptotic (%) [1]: 73%
Population Fragmented Nuclei (%) [1]: 26%
Population Healthy Nuclei (%) [1]: 66%
Population Hoechst High Intensity Objects (%) [1]: 3%
Population Membrane Permeable-Phenotype (%) [1]: 6%
Population Mitochondria Different-Phenotype (%) [1]: 3%
Population Mitotic Cells (%) [1]: 26%
Population Normal (%) [1]: 96%
Population Pyknosed Nuclei (%) [1]: 6%
Population Tubulin-Different-Phenotype (%) [1]: 3%
Total Cell Count [1]: 244
Population Apoptotic (%) [2]: 75%
Population Fragmented Nuclei (%) [2]: 14%
Population Healthy Nuclei (%) [2]: 78%
Population Hoechst High Intensity Objects (%) [2]: 0%
Population Membrane Permeable-Phenotype (%) [2]: 4%
Population Mitochondria Different-Phenotype (%) [2]: 2%
Population Mitotic Cells (%) [2]: 25%
Population Normal (%) [2]: 99%
Population Tubulin-Different-Phenotype (%) [2]: 4%
Total Cell Count [2]: 128
Population Apoptotic (%) [3]: 78%
Population Fragmented Nuclei (%) [3]: 23%
Population Healthy Nuclei (%) [3]: 69%
Population Hoechst High Intensity Objects (%) [3]: 2%
Population Membrane Permeable-Phenotype (%) [3]: 5%
Population Mitochondria Different-Phenotype (%) [3]: 1%
Population Mitotic Cells (%) [3]: 21%
Population Normal (%) [3]: 97%
Population Pyknosed Nuclei (%) [3]: 7%
Population Tubulin-Different-Phenotype (%) [3]: 3%
Total Cell Count [3]: 279
Population Apoptotic (%) [4]: 50%
Population Fragmented Nuclei (%) [4]: 24%
Population Healthy Nuclei (%) [4]: 73%
Population Hoechst High Intensity Objects (%) [4]: 0%
Population Membrane Permeable-Phenotype (%) [4]: 17%
Population Mitochondria Different-Phenotype (%) [4]: 3%
Population Mitotic Cells (%) [4]: 50%
Population Normal (%) [4]: 100%
Population Pyknosed Nuclei (%) [4]: 1%
Population Tubulin-Different-Phenotype (%) [4]: 5%
Total Cell Count [4]: 106
Population Apoptotic (%) [5]: 83%
Population Fragmented Nuclei (%) [5]: 22%
Population Healthy Nuclei (%) [5]: 68%
Population Hoechst High Intensity Objects (%) [5]: 2%
Population Membrane Permeable-Phenotype (%) [5]: 3%
Population Mitochondria Different-Phenotype (%) [5]: 1%
Population Mitotic Cells (%) [5]: 16%
Population Normal (%) [5]: 97%
Population Pyknosed Nuclei (%) [5]: 8%
Population Tubulin-Different-Phenotype (%) [5]: 2%
Total Cell Count [5]: 292
Population Apoptotic (%) [6]: 90%
Population Fragmented Nuclei (%) [6]: 16%
Population Healthy Nuclei (%) [6]: 77%
Population Hoechst High Intensity Objects (%) [6]: 1%
Population Membrane Permeable-Phenotype (%) [6]: 6%
Population Mitotic Cells (%) [6]: 10%
Population Normal (%) [6]: 98%
Population Pyknosed Nuclei (%) [6]: 5%
Population Tubulin-Different-Phenotype (%) [6]: 3%
Total Cell Count [6]: 170
Population Apoptotic (%) [7]: 81%
Population Fragmented Nuclei (%) [7]: 19%
Population Healthy Nuclei (%) [7]: 73%
Population Hoechst High Intensity Objects (%) [7]: 2%
Population Membrane Permeable-Phenotype (%) [7]: 5%
Population Mitochondria Different-Phenotype (%) [7]: 1%
Population Mitotic Cells (%) [7]: 18%
Population Normal (%) [7]: 97%
Population Pyknosed Nuclei (%) [7]: 6%
Population Tubulin-Different-Phenotype (%) [7]: 2%
Total Cell Count [7]: 337
Population Apoptotic (%) [8]: 100%
Population Fragmented Nuclei (%) [8]: 17%
Population Healthy Nuclei (%) [8]: 79%
Population Membrane Permeable-Phenotype (%) [8]: 11%
Population Mitochondria Different-Phenotype (%) [8]: 3%
Population Mitotic Cells (%) [8]: 0%
Population Pyknosed Nuclei (%) [8]: 2%
Population Tubulin-Different-Phenotype (%) [8]: 6%
Total Cell Count [8]: 142
Population Apoptotic (%) [9]: 79%
Population Fragmented Nuclei (%) [9]: 16%
Population Healthy Nuclei (%) [9]: 78%
Population Hoechst High Intensity Objects (%) [9]: 1%
Population Membrane Permeable-Phenotype (%) [9]: 2%
Population Mitochondria Different-Phenotype (%) [9]: 2%
Population Mitotic Cells (%) [9]: 20%
Population Normal (%) [9]: 98%
Population Pyknosed Nuclei (%) [9]: 5%
Population Tubulin-Different-Phenotype (%) [9]: 2%
Total Cell Count [9]: 440
Population Apoptotic (%) [10]: 73%
Population Fragmented Nuclei (%) [10]: 17%
Population Healthy Nuclei (%) [10]: 73%
Population Hoechst High Intensity Objects (%) [10]: 2%
Population Membrane Permeable-Phenotype (%) [10]: 3%
Population Mitochondria Different-Phenotype (%) [10]: 4%
Population Mitotic Cells (%) [10]: 26%
Population Normal (%) [10]: 97%
Population Pyknosed Nuclei (%) [10]: 8%
Population Tubulin-Different-Phenotype (%) [10]: 1%
Total Cell Count [10]: 231
Population Apoptotic (%) [11]: 90%
Population Fragmented Nuclei (%) [11]: 14%
Population Healthy Nuclei (%) [11]: 74%
Population Hoechst High Intensity Objects (%) [11]: 4%
Population Membrane Permeable-Phenotype (%) [11]: 6%
Population Mitochondria Different-Phenotype (%) [11]: 1%
Population Mitotic Cells (%) [11]: 9%
Population Normal (%) [11]: 95%
Population Pyknosed Nuclei (%) [11]: 10%
Population Tubulin-Different-Phenotype (%) [11]: 2%
Total Cell Count [11]: 505
Population Fragmented Nuclei (%) [12]: 16%
Population Healthy Nuclei (%) [12]: 77%
Population Membrane Permeable-Phenotype (%) [12]: 16%
Population Mitochondria Different-Phenotype (%) [12]: 2%
Population Mitotic Cells (%) [12]: 10%
Population Pyknosed Nuclei (%) [12]: 5%
Population Tubulin-Different-Phenotype (%) [12]: 6%
Total Cell Count [12]: 184
